Source: ChEMBL document CHEMBL4513216, “Probing the Open Global Health Chemical Diversity Library for Multistage-Active Starting Points for Next-Generation Antimalarials” (ACS Infect Dis, 2020)

Assay: Toxicity liver stage against HepG2, at 10uM
Format: cell-based
Set-up: test concentration 10 uM, cell line HepG2-A16-CD81EGFP
Conditions: human, HepG2-A16-CD81EGFP cells; read-out: INHIBITION
Outline: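 Uninfected HepG2-A16-CD81EGFP cells, 3 × 10^3 per well, 1536-well, plated on prespotted compound at 10 μM final, parasite-free screening media added to match infected plates; puromycin 10 μM positive, DMSO 0.5% negative; run in parallel with 48 h PbLuc assay at 37 °C, 5% CO2; viability by CellTiter-Glo luminescence, normalized to controls.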

Compound | cytotoxicity at 10 µM
Cn1c(=O)c2sccc2n(Cc2ccccc2)c1=O | 4.84%
CCOC(=O)CCC(=O)NC(C)c1ccc(NC(=O)CC)cc1 (stereo not given) | 0.097%
COc1cc(CN2CCCC2c2cccc(F)c2)cc(OC)c1OC (stereo not given) | -2.03%
Cc1cc(C(=O)N2CCN(c3nc4ccccc4s3)CC2)no1 | -110%
CC(C)CNC(=O)c1cn(C(C)C)cc2c(=O)[nH]nc1-2 | 0.583%
O=C(NC1CCC1)[C@H]1C[C@H]2NCCO[C@@H]2C1 | -131%
CC(C)(C)C(=O)N1CC[C@@H]2[C@H](CC1)N(S(C)(=O)=O)CCS2(=O)=O | 0.64%
Cc1cccc(CN2C(=O)CCC23CCN(Cc2nccn2C)CC3)n1 | 5.47%
Cc1c(C)n(CC(O)CN2CCC(C)CC2)c2c(Cl)cccc12 (stereo not given) | -5.12%
CCOC(=O)c1cn(CC(O)c2ccccc2OC)nn1 (stereo not given) | -4.06%
COc1cc(C(=O)NC(C)C)nc2c(C)cc(F)cc12 | 2.43%
O=C(c1cnc2ccc(F)cc2c1NCc1ccco1)N1CCCC1 | -54.5%
CCOCC1CN(S(C)(=O)=O)Cc2cnn(C)c21 (stereo not given) | -15.4%
O=C(CC1CC1)NCc1cc(=O)n2c(n1)CN(Cc1ccoc1)CCC2 | -20.6%
CN(C)c1cc(CC(NC(=O)C2CC2)c2ccccc2)nc(C2CC2)n1 (stereo not given) | 5.73%
Cc1nn(C)cc1S(=O)(=O)N[C@@H]1CCC[C@@H](N2CCCC2)[C@@H]1O | -3.02%
Cc1nn(C)c(C)c1-c1ccc(=O)n(C(C)C(=O)NC2CC2)n1 (stereo not given) | 0.0475%
COCC(=O)N1CCCCC1c1nc(C)c2c(n1)N(C1CC1)C(=O)CC2 (stereo not given) | -1%
CN1CCC(Cc2cc(N(C)C)ncn2)C1 (stereo not given) | 3.19%
COc1ccccc1C1(O)CCCN(C(=O)c2cnc(SC)nc2)C1 (stereo not given) | 7.27%
Fc1ccc(CN2CCC(c3nccnc3-n3ccnc3)CC2)cc1 | -0.259%
CC(=O)Nc1ccc(CNC2COc3c2ccc(C)c3C)cc1 (stereo not given) | 6.56%

Compound | cytotoxicity at 10 µM
OCc1cccc(OCc2ccon2)c1 | 0.266%
COc1ccc(CCNC(=O)NCc2cccc(C(N)=O)c2)cc1OC | 11.8%
Cc1[nH]nc2ncc(C(=O)N3CCCC3c3noc(C(C)C)n3)cc12 (stereo not given) | 8.38%
NC(=O)C1CCCN(S(=O)(=O)c2cnn(-c3ccccc3)c2)C1 (stereo not given) | -66.6%
COc1ccc(CCC2CCCCN2)cc1OC (stereo not given) | 12.1%
Cc1ccc(C(C)N(C)C(=O)c2ccc(=O)n(C)c2)s1 (stereo not given) | -4.27%
CCc1cc(=O)[nH]c(-c2ccc(NCCC(C)O)nc2)n1 (stereo not given) | -127%
CC1CN(Cc2cccc(CNC3CCCC3)c2)CCO1 (stereo not given) | 3.06%
Cc1noc(C(C)N2CCN(Cc3noc(C4CC4)n3)CC2)n1 (stereo not given) | 0.973%
CC(CC(=O)N1CCN(c2cnccn2)CC1)c1ccc(F)cc1 (stereo not given) | -48%
CC(c1ccccn1)N(C)C(=O)CN1CCN(c2ccccn2)CC1 (stereo not given) | 5.1%
Cc1nc(-c2ccc(CC(=O)N3CCNC(=O)C3)cc2)cs1 | 6.14%
COc1cc(OC)cc(N2CCC(NCc3cccs3)C2=O)c1 (stereo not given) | 4.63%
Cc1ccc(C(=O)NCC(C)CN2CCCC2=O)c(=O)[nH]1 (stereo not given) | -8.57%
CC(NC(=O)c1ccc(C#N)cn1)C1(N2CCOCC2)CCCC1 (stereo not given) | 2.54%
CC(C)(C)C(=O)NCc1nccn1CCc1ccccc1 | 3.75%
CC(C)c1nc(C(=O)N2CCOCC2CC(=O)c2ccco2)cs1 (stereo not given) | -7.58%
CSCC(CCO)NC(=O)Nc1cccc(Br)c1C (stereo not given) | -3.7%
CC(=O)c1ccc(OCC(=O)NS(=O)(=O)c2ccc(Cl)s2)cc1 | 1.77%
c1ccc(OCCN2CCC(n3cncn3)CC2)cc1 | -20.7%
CC(C)N(Cc1ccccn1)C(=O)CCC(=O)c1ccc(F)cc1F | -0.535%
CC(C)OCCN1CCN(c2ccc(Cl)cn2)CC1 | -1.67%

Compound | cytotoxicity at 10 µM
COc1ccccc1CNCc1nn(-c2ccccc2)c2c1CCC2 | 34.4%
CN(CC(=O)NC1CC1)C(=O)c1csc(Br)c1 | -0.872%
CC(C)c1ocnc1C(=O)N1CC(=O)Nc2cccnc21 | 1.56%
COc1ccc2c(c1)CC(NCCCn1cc(C)cn1)CC2 (stereo not given) | 18%
CC(C#N)(NC(=O)Cn1cc(I)cn1)C1CC1 (stereo not given) | 15.2%
CC1(C)Cc2ccc(C(=O)NC3CCS(=O)(=O)C3)c(O)c2O1 (stereo not given) | 0.329%
O=C(CCC1CCCO1)NCCCC(=O)Nc1ccc(Cl)cc1 (stereo not given) | -0.649%
CN(C)c1ncc(CNC(=O)Nc2ccccc2C(F)(F)F)n1C | -55.3%
c1ccc2[nH]c(C3CCN(Cc4nc(C5CC5)no4)CC3)cc2c1 | 9.02%
CN(Cc1ccc(F)cc1)C(=O)NCC1(N2CCOCC2)CCSC1 (stereo not given) | -21.9%
O=C(NCCOc1ccc(F)c(F)c1)NCc1ccncc1 | -8.25%
N#Cc1ccc(OCCNc2cccc(C(=O)N3CCOCC3)c2)cc1 | -2.96%
COc1ccc(-c2nnc(SC(C)C(=O)NC3CC3)[nH]2)c(OC)c1 (stereo not given) | 45.3%
O=C(Nc1cccc(CN2CCOC2=O)c1)N1CCSCC1 | -11.3%
CCc1cnc(CN(C)C2CCN(CCS(C)(=O)=O)C2)o1 (stereo not given) | -3.94%
Cc1nn(CC(=O)N2CCCC2Cn2cccn2)c(C)c1Cl (stereo not given) | 2.27%
Cc1nc(COC[C@@H]2CC[C@H]3[C@H](CCN3C(=O)C3CC3)O2)cs1 | -73.9%
O=C1CC(c2cccnc2)C2(CCN(C(=O)N3CCOCC3)CC2)N1 (stereo not given) | -79.5%
C[C@H]1CN(C(=O)N(C)C)C[C@@]12CCN(c1ccsc1)C2=O | -73.1%
CC(C)Nc1ncnc2c1CCN(C(=O)CN(C)C)CC2 | -70.9%
Cc1cccc(C(=O)N2Cc3ccccc3C3(CCN(C)CC3)C2)n1 | -73.5%
CC(=O)NC(C)C1=CCCN(Cc2ccc(C(=O)O)cc2)C1 (stereo not given) | -12.1%

Compound | cytotoxicity at 10 µM
COc1cccc2c1OCC(C(=O)NCCCn1nc(C)c(Cl)c1C)C2 (stereo not given) | -4.12%
Cc1ccccc1C(Nc1ncnc2c1CCNC2)c1ccccc1 (stereo not given) | 7.78%
CN1CCC2(CCCN(S(=O)(=O)c3ccc(-c4cnco4)s3)C2)C1 (stereo not given) | -7.56%
Cc1ccc(NCCCNC(=O)C2CC3(CCNCC3)CN2C)nc1 (stereo not given) | 6.07%
Cc1c(-c2ccccc2)ncn1CC(c1cccnc1)N1CCOCC1 (stereo not given) | 2.11%
N[C@H]1CN(C(=O)c2ccc(CO)cc2)C[C@@H]1C1CC1 | 2.56%
CCN1CCN(C(=O)CCC2CCN(C(C)CSC)CC2)CC1 (stereo not given) | -0.0154%
O=C1N(Cc2ccc(F)c(F)c2)CCCC12CCN(C1CCCC1)C2 (stereo not given) | -2.8%
O=C(NCC(F)F)c1ccc(S(=O)(=O)N2CCCC(O)C2)cc1 (stereo not given) | 1.29%
Cc1cc(C(=O)N2CCNC(c3ccccc3)C2)c2ccc(F)cc2n1 (stereo not given) | 3.09%
Nc1cc(C(=O)NCC2CCN(CCc3ccccc3)C2)ccn1 (stereo not given) | -5.47%
Cc1ncc(CN2CCCC2c2ccc(C(=O)NCc3ccoc3)s2)s1 (stereo not given) | -1.06%
Cc1cc(N2CCN(Cc3ccccc3)CC(O)C2)cc(C)n1 (stereo not given) | -17.4%
CCN1CC2(CCC1=O)CCN(C(=O)c1ccc(Cl)cc1O)CC2 | -12.8%
CN1CC(c2ccccc2)CC12CCN(C(=O)c1ccc(F)cc1)CC2 (stereo not given) | -12.1%
O=C1COc2cc(C(=O)NS(=O)(=O)c3cc(Cl)ccc3Cl)ccc2N1 | -7.96%
COc1ccc(C2CCCN2Cc2ccc(S(=O)(=O)N(C)C)o2)cc1 (stereo not given) | -5%
CCNc1cc2c(nn1)CCN(C(=O)Cc1ccc(C)s1)C2 | -0.375%
CC1CCCN(S(=O)(=O)NCc2ccccc2Cn2cncn2)C1 (stereo not given) | 1.55%
Cc1cnn(CCC(=O)N2CCCN(c3ccccc3C#N)CC2)c1 | -2.85%
CN1CCCc2cc(CNC(=O)c3ccc(-n4cnnc4)cc3)ccc21 | -4.9%
O=C(NCCNc1ccc(C(F)(F)F)cn1)c1cc(Cl)ccc1F | -8.27%

Compound | cytotoxicity at 10 µM
COc1c(C2CCCN2C(=O)c2ccc(O)nc2)c(C)nn1C (stereo not given) | 2.63%
Cc1nc2ccccc2nc1CN1CCCCC1Cn1cncn1 (stereo not given) | -7.36%
Cc1cc(C[S+]([O-])CC(=O)NCc2cccs2)no1 (stereo not given) | -12.3%
Cc1ccc(NC2CCN(C(=O)c3cccn3C)CC2)nn1 | -3.76%
COc1ccccc1CC(=O)N1CCC(NCc2cc[nH]c2)CC1 | 0.593%
Cc1cc(C(=O)O)cc(S(=O)(=O)Nc2ccc3c(c2)OCO3)c1C | 0.89%
COc1cc(C)nc(N2CCN(C(=O)CNC(C)(C)C)CC2)n1 | -7.67%
CN(C)c1cc(CNC(=O)c2ccc(F)cc2F)ccn1 | -4.82%
COc1cc2c(cc1CNC(Cc1cccs1)c1nccs1)OCCO2 (stereo not given) | -1.6%
CC(C)C(=O)N1C[C@H]2CCCN[C@H]2C1 | 1.55%
C[C@@H]1CN(Cc2cccnc2)C[C@]12CCN(CCN1CCCC1)C2=O | -6.04%
Cc1cccc(CN2CCC3(CC2)NC(=O)CC3c2ccccc2)n1 (stereo not given) | -0.508%
COCCN1C(=O)CC[C@@H]2[C@H]1CCN2Cc1ccc(C)s1 | -70.4%
CC1=N[C@@]2(CC[C@@H]3CN(CC(=O)N(C)C)C[C@@H]32)C(=O)N1CC1CC1 | -3.9%
O=C1COC2(COCCN(Cc3cccnc3)C2)CN1c1ccccc1 (stereo not given) | 9.72%
CCN(CC)Cc1cn2c(n1)CN(C(=O)c1cnccn1)CC2 | 6.15%
Cc1ccc(CN2CCc3nnc(CN4CCCC4=O)n3CC2)s1 | 1.02%
O=C(NCc1ccccn1)[C@H]1COC[C@H]2CN(CC3CC3)C[C@H]21 | -80.8%
Cc1cccc(CN2C[C@@H]3CN(C4CCOCC4)C[C@@H]3C2=O)c1 | -130%
Cc1ccsc1C(=O)N1CC[C@@H](N(C)C)[C@@H]1Cc1cnn(C)c1 | -77.6%
CN1CCNC(=O)C12CCN(Cc1ccco1)CC2 | -81.3%
CCOCC1CN(CCN2CCCCC2)Cc2cnn(C)c21 (stereo not given) | -99.9%
